SR-BI uptake up: activators of SR-BI mediated DiI-HDL uptake, primary screen, ldlA[mSR-BI] CHO cells, DiI fluorescence; 3 h; 100 = double the neutral-control signal; activation, % at 12.5 µM; 320,000 tested, 0.096% active;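 active = mean replicate activation of at least 60% and every replicate at or above 60%; inconclusive = mean or all-replicate condition met, but not both; inactive = mean below 60% and not all replicates reaching 60%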
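Material: SR-BI-overexpressing, LDLR-lacking CHO cells; schedule: compound exposure 3 h, 37 °C; reagent: DiI-labelled HDL at 10 µg/mL final; technique: bottom-read fluorescence, 550/595 nm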
Rtt109 HAT inh: inhibitors of C. albicans Rtt109/Vps75 HAT, primary screen, biochemical, ThioGlo CoA-SH fluorescence, plate reader; Histone acetyltransferase RTT109 (Candida albicans (strain SC5314 / ATCC MYA-2876)), …; purified Rtt109/Vps75, 4 h; inhibition, % at 34.9 µM; 330,000 tested, 0.16% active;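 active = inhibition of at least 50% in every replicate; inconclusive = best replicate reaches 50% inhibition but some replicates fall short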
Target sequence (Q5AAJ8 whole entry, looked up): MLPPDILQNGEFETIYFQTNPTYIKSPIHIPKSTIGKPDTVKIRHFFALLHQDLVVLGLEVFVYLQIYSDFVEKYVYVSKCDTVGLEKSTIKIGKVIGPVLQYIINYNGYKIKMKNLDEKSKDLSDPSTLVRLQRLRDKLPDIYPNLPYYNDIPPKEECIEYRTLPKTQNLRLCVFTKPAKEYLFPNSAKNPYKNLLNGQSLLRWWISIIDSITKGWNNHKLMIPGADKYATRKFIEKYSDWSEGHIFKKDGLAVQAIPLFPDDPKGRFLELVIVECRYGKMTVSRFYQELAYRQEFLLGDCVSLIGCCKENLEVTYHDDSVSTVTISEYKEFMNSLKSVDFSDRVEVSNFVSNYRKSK
Glyco luc inh: increase of ERlucT glycosylation luciferase signal, primary screen, N-linked glycosylation inhibitor project, D54 ERlucT cells, luminescence, set 2. AID 588692, 2011. D54 ERlucT glycosylation luciferase reporter, 24 h; percent of 100 nM tunicamycin response. reporter increase, % at 12.5 µM. 360,000 tested, 0.23% active;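 active = mean luciferase reporter signal, scaled so untreated is 0 and the glycosylation-blocking control 100, at or above a set limit in every replicate; inconclusive = mean reaches the limit but not every replicate does; inactive = mean below the limit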;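 also: luciferase carries N-glycosylation sites so blocking glycosylation raises the light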
PglD inh: C. jejuni PglD acetyltransferase inhibitors, primary screen, biochemical, DTNB colorimetric, single point; 360,000 tested, 0.098% active; purified PglD enzyme, DTNB colorimetric CoA detection; inhibition, % at 12.5 µM; UDP-N-acetylbacillosamine N-acetyltransferase PglD (Campylobacter jejuni); in the data active = inhibition above about 16%, passing the limit was not always enough; inconclusive = no clear call, values can overlap the other calls
Env fusion inh: inhibitors of HIV-1 Env-driven cell-cell fusion, primary screen, HeLa-JRFL effector, CEM21 target cells, luciferase; 360,000 tested, 1.1% active; inhibition, % at 12.3 µM;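 active = mean replicate inhibition score of at least 50 and every replicate individually at or above 50; inconclusive = only one of the two criteria met; inactive = mean below 50 and not all replicates reaching 50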
SR-BI DiI inh: inhibitors of SR-BI mediated HDL lipid uptake, primary screen, ldlA[mSR-BI] cells, fluorescence, single point; Scavenger receptor class B member 1 (Mus musculus), Q61009; ldlA[mSR-BI] CHO cells, DiI-HDL uptake fluorescence, 3 h; inhibition, % at 12.5 µM; 320,000 tested, 0.96% active; AID 488896, 2010;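 active = mean replicate inhibition of at least 70% and a set share of replicates each scoring 70 or more; inconclusive = meets just one of the two criteria; inactive = fails both criteria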
Hits are given with their value; . = inactive; ? = inconclusive; / = no result shown; ! = not confirmed by another sample; [ ] = dose if it differs, or a comment. Rows were chosen to be rich in hits. Some 1.9% of all compounds tested hit in one or more screens of this group.

SMILES	SR-BI uptake up	Rtt109 HAT inh	Glyco luc inh	PglD inh	Env fusion inh	SR-BI DiI inh
COc1ccc(/C=C/C(=O)NCC(=O)N/N=C/c2cc(Br)ccc2OCc2ccccc2)cc1	.	.	.	/	/	79
C[C@H]1CN([C@@H](C)CO)C(=O)Cc2cc(NS(C)(=O)=O)ccc2O[C@H]1CN(C)C(=O)Nc1cccc2ccccc12	/	/	/	.	.	/
CCN1[C@H](C(=O)NCCc2cn(C)cn2)[C@@H](CO)[C@@H]2Cn3c(ccc(-c4ccncc4)c3=O)[C@@H]21	/	/	/	.	/	/
COc1ccc(-c2cccc(C(=O)Nc3ccccc3C)c2)cc1	.	.	.	.	.	.
C[C@H]1CN([C@@H](C)CO)C(=O)Cc2cc(NC(=O)CCCCCC(=O)Nc3ccccc3N)ccc2O[C@@H]1CN(C)C(=O)Nc1ccc2c(c1)OCO2	/	/	/	.	.	/
Cc1cc(C)n(-c2nc3ccccc3nc2N2CCN(S(=O)(=O)c3ccc(F)c(C)c3)CC2)n1	.	.	.	.	/	.
O=C(CCn1nc(-c2ccc(Cl)cc2)ccc1=O)NCCCN1CCCCCC1	.	?	.	.	/	73
CO[C@@H]1CN(C)C(=O)c2cc(NS(=O)(=O)c3ccccc3F)ccc2OC[C@H](C)NC[C@@H]1C	/	/	/	.	.	/
COc1ccc(C)cc1NC(=O)c1cccc(-c2ccc(OC(C)=O)cc2)c1	.	.	.	.	.	76.9
CCOc1ccc(C(=O)Nc2ccc(N3CCCC3)cc2)cc1	.	.	.	/	/	77.2
C[C@@H]1CN([C@H](C)CO)C(=O)c2cc(NC(=O)CCN3CCOCC3)ccc2O[C@@H]1CN(C)Cc1ccc(Cl)c(Cl)c1	/	/	/	.	.	/
O=C(/C=C/c1ccc(O)cc1)c1ccc(NC2=C(N3CCCCC3)C(=O)c3ccccc3C2=O)cc1	.	.	.	.	/	90
COc1ccc(S(=O)(=O)Nc2ccc3c(c2)CC(=O)N([C@H](C)CO)C[C@H](C)[C@@H](CN(C)S(=O)(=O)c2c(C)noc2C)O3)cc1	/	/	/	.	.	/
Cc1cc(C)n(-c2nc3ccccc3nc2N2CCN(S(=O)(=O)c3ccc4ccccc4c3)CC2)n1	.	.	.	.	56	.
C[C@@H]1CN([C@H](C)CO)C(=O)c2cc(NS(=O)(=O)c3ccc(F)cc3)ccc2O[C@@H]1CN(C)CC1CC1	/	/	/	.	/	/
Cn1cc(S(=O)(=O)N2CCOCC2)cc1C(=O)Nc1cccc(Cl)c1	.	.	.	.	98	.
C[C@@H]1CN([C@@H](C)CO)C(=O)c2cc(C#CC3(O)CCCC3)cnc2O[C@H]1CN(C)C(=O)CC1CC1	/	/	/	.	.	/
Cc1cc(C)c2sc(NNC(=O)c3ccc(S(=O)(=O)N4CCc5ccccc5C4)cc3)nc2c1	.	.	.	.	.	146
O=C(N/N=C/c1cc([N+](=O)[O-])ccc1O)c1c[nH]c2ccccc12	/	.	.	/	.	/
Cc1ccc(C(=O)N/N=C\c2ccc(-c3ccc([N+](=O)[O-])cc3)o2)cn1	/	.	.	/	.	/
COc1cccc(S(=O)(=O)N(C)C[C@@H]2OCc3ccccc3-c3c(n(C)c4ccccc34)C(=O)N([C@H](C)CO)C[C@@H]2C)c1	/	/	/	.	55.3[16.7 µM]	/
COc1ccc(C2=Nc3ccccc3N(C(=O)Cc3cc(OC)cc(OC)c3)C2C(=O)NC(C)(C)C)cc1 (centres undefined)	/	/	/	/	55	/
Cc1noc(C)c1COc1ccc(C(=O)NNC(=O)c2ccccc2F)cc1	.	.	26.8	.	/	.
O=C(/C=C/Sc1ccccc1)c1ccccc1	.	.	33.3	.	/	.
COc1ccc(NC(=O)C(CC(C)C)NC(=O)C2CCCCC2)c(OC)c1 (centres undefined)	.	.	.	.	.	82
SMILES	SR-BI uptake up	Rtt109 HAT inh	Glyco luc inh	PglD inh	Env fusion inh	SR-BI DiI inh
CO[C@H]1CN(C)C(=O)c2ccc(NC(C)=O)cc2OC[C@@H](C)N(C(=O)C2CCC2)C[C@H]1C	/	/	/	.	.	/
C[n+]1c2n(c3ccccc31)N=C(c1ccccc1)CS2	.	.	.	.	61!	.
COCC(=O)N1[C@@H]2CN(C(=O)NC(C)C)c3ccccc3[C@@H]2[C@@H]1CO	/	/	/	.	/	/
COC(=O)[C@H](CC(C)C)N(Cc1ccccc1)S(=O)(=O)N(Cc1ccc(OC)cc1)[C@@H](CC(C)C)C(=O)OC	.	.	.	.	75	.
O=C1C(Nc2ccccc2)=C(N2CCCCC2)C(=O)c2ccccc21	.	.	.	/	/	.
Cc1ccc(NC(=O)CSc2nsc(SCC(=O)Nc3ccc(C)cc3C)c2C#N)c(C)c1	.	.	30	/	.	.
COc1ccc(N2CN=C3SCC(=O)N3C2)cc1	.	.	.	.	.	.
COc1cc(NC(=O)c2ccc3c(c2)OCO3)c2ncccc2c1	.	.	.	.	/	78
COc1ccc(S(=O)(=O)Nc2ccc3c(c2)C(=O)N([C@@H](C)CO)C[C@H](C)[C@H](CN(C)C(=O)NC2CCCCC2)OCCCC[C@@H](C)O3)cc1	/	/	/	.	.	/
C[C@@H]1CN([C@@H](C)CO)C(=O)Cc2cc(NC(=O)C3CCCCC3)ccc2O[C@H]1CN(C)S(=O)(=O)c1ccccc1	.	.	.	.	63	.
CCc1ccc(NC(=O)CSc2nnc(-c3n[nH]c4ccccc34)n2-c2ccccc2)cc1	.	.	.	/	.	.
CCOc1ccc(C(=O)NCC(=O)NCCSc2ccc(Br)cc2)cc1OCC	.	.	.	.	.	87
O=C(CCCSc1nnc(SCCCC(=O)c2ccc(F)cc2)s1)c1ccc(F)cc1	.	/	.	.	59.7	.
Cc1cccc([C@@H]2[C@@H]3C(=O)N(Cc4ccccc4)C(=O)[C@@H]3[C@]3(CC(C)C)C(=O)N(c4cccc(Cl)c4)C(=O)N23)c1	.	.	.	.	55	.
COC(=O)C1=C(C)NC(=O)NC1c1ccc(N2CCC(c3ccccc3)=N2)cc1 (centres undefined)	.	.	.	.	.	78
CO[C@@H]1CN(C)C(=O)c2ccc(NC(=O)C3CCC3)cc2OC[C@H](C)N(C(=O)CN(C)C)C[C@@H]1C	/	/	/	.	.	/
O=C(C/C=N/OCc1ccc(Cl)cc1Cl)c1ccc(Cl)cc1	.	.	.	.	.	.
O=C(Nc1ccc(N2CCCC2)c(Cl)c1)c1ccc([N+](=O)[O-])o1	.	.	46	/	.	.
N#Cc1cccc(C#N)c1N1CCC(C#N)CC1	.	.	.	/	.	.
c1csc(CNc2ncnc3sccc23)c1	.	.	.	.	80	.
COCC(=O)Nc1ccc2c(c1)C(=O)N(C)[C@H]1CC[C@@H](CC(=O)NCC3CC3)O[C@H]1CO2	/	/	/	.	.	/
Cc1ccc(S(=O)(=O)Nc2cccc3c2O[C@H](CN(C)Cc2ccc4c(c2)OCO4)[C@H](C)CN([C@H](C)CO)C3=O)cc1	/	/	/	.	.	/
COc1ccc(/C=N/NC(=O)c2cc3c(ccc4ccccc43)o2)c(OC)c1	.	.	.	.	.	82.3
Cc1ccc(S(=O)(=O)N(C)C[C@@H]2Oc3ccc(NC(=O)C4CCCCC4)cc3CC(=O)N([C@H](C)CO)C[C@@H]2C)cc1	/	/	/	.	95[16.7 µM]	/
CC(=O)N1[C@@H]2c3ccc(-c4ccccc4)c(=O)n3C[C@@H]2[C@@H](CO)[C@@H]1C(=O)NC1CCC1	/	/	/	.	/	/
Cc1cccc(C(=O)NCC(=O)N(C)CC(=O)Nc2ccc(N3CCOCC3)cc2)c1	.	.	.	.	.	.
